Data on 5 molecules can be found in ChEMBL document CHEMBL1121495, “Anticandidal activity of pyrimidine-peptide conjugates” (J Med Chem, 1980).

SMILES strings stand for the structures.

This assay relates to Candida albicans. As to the kind of experiment: Compound was evaluated for inhibition of transport of trimethionine in Candida albicans WD 18-4. Format: functional. The arrangement: concentration or dose not given beside the values. In outline:
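Initial uptake rate of radiolabeled (Met)3 into C. albicans WD 18-4 cells grown 6-8 h at 37 °C with aeration. Washed cells (1.4 mg dry wt/mL) preincubated 10 min at 37 °C, mixed with reaction mix of 2% glucose, citrate-phosphate buffer pH 3.5 (0.012 M) and (Met)3 6.06 x 10^-5 M. Samples filtered at intervals, washed, scintillation counted. Competitor included at 10-fold molar excess over (Met)3.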
Take `COC(=O)[C@H](CCSC)NC(=O)[C@H](CCSC)NC(=O)c1cc(O)nc(O)n1`: the Inhibition is on record as 0%. The figure for `O=C(O)CNC(=O)CNC(=O)c1cc(O)nc(O)n1` is 0%. The figure for `CC(C)C[C@H](NC(=O)c1nc(O)nc(O)c1F)C(=O)O` is 0%; for `CC(C)CC(NC(=O)C(CC(C)C)NC(=O)c1cc(O)nc(O)n1)C(=O)O` (stereo not given) it is 67%; for `CC(C)C[C@H](NC(=O)[C@H](CC(C)C)NC(=O)c1nc(O)nc(O)c1F)C(=O)O` it is 40%.

The Inhibition is the relative decrease from the control value, in per cent.
